Assay results: article PMC4356685 (International Journal of Nanomedicine, 2015)

Assays:
[1] = Toxicity in tumor-bearing mice; type: in vivo; conditions: PTX 10 mg/kg i.v. in 4T1 tumor-bearing BALB/c mice
4T1 cells = experiment: In vitro cytotoxicity, WST-8 assay; type: cell-based, mouse; conditions: 48 hours, WST-8, n=5
[2] = Pharmacokinetic studies in rats; type: in vivo, Sprague Dawley (SD) rats
Procedure, shortened: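 Female SD rats (200±20 g), three per group, received a single tail-vein injection in 0.9% saline (10 mg/kg drug-equivalent). Retro-orbital blood was taken at 5, 15 and 30 min and at 1, 1.5, 2, 4, 7, 10 and 24 h into heparinized tubes. Plasma was stored at −20°C, extracted, redissolved in acetonitrile, filtered and quantified by HPLC against spiked-plasma standard curves. Parameters came from a two-compartment model fit.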

4T1 murine breast tumors = experiment: In vivo anticancer efficacy; conditions: 4T1 tumor-bearing BALB/c mice, PTX 10 mg/kg i.v. at days 10, 13, 16, 19
Procedure, shortened: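 Female BALB/c mice (4–6 weeks old) were inoculated subcutaneously in the left back, under anesthesia, with ~5×10^5 4T1 cells in PBS. Dosing began at a tumor volume of about 50–100 mm3: 10 mg/kg drug-equivalent by tail-vein injection on days 10, 13, 16 and 19 after inoculation, with a normal-saline control. Tumors (V = L×W²/2) and body weight were measured every 2 days until day 23. Survival was followed until death from tumor growth or treatment.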

[3] = Sprague-Dawley, rat, plasma, iv, 10 mg/kg
[4] = rats, i.v. tail vein, 10 mg/kg of PTX, two-compartment model

## CC(=O)O[C@H]1C(=O)[C@@]2(C)[C@H]([C@H](OC(=O)c3ccccc3)[C@]3(O)C[C@H](OC(=O)[C@H](O)[C@@H](NC(=O)c4ccccc4)c4ccccc4)C(C)=C1C3(C)C)[C@]1(OC(C)=O)CO[C@@H]1C[C@@H]2O [Free PTX, paclitaxel]
[1]
  acute toxicity / deaths after intravenous injection: some deaths were observed a few minutes after the injection
4T1 cells
  cytotoxicity (cell viability) compared with other formulations: stronger inhibition effects compared to the PEGylated nanoparticles
[2]; [3]
  AUC(0-inf): 49200 ± 16900 ng·h/mL
  AUC(0-t): 46600 ± 16800 ng·h/mL
  clearance: 8.5 mL/min/kg
  k el: 0.000511 s⁻¹
[2]; [4]
  K12 (transfer rate constant from central to periphery compartment): 0.45 ± 0.33 h⁻¹
  K21 (transfer rate constant from periphery to central compartment): 0.55 ± 0.24 h⁻¹
  V1 (volume of central compartment): 0.28 ± 0.02 L/kg
  V2 (volume of periphery compartment): 0.21 ± 0.12 L/kg
4T1 murine breast tumors
  median survival time: 31 days
4T1 murine breast tumors; n=8
  tumor inhibition rate: 32.5%
